According to ChEMBL document CHEMBL1795205, “The new 5- or 6-azapyrimidine and cyanuric acid derivatives of l-ascorbic acid bearing the free C-5 hydroxy or C-4 amino group at the ethylenic spacer: CD-spectral absolute configuration determination and biological activity evaluations” (Eur J Med Chem, 2011):

What was measured:
HepG2 = test: Cytostatic activity against human HepG2 cells assessed as inhibition of cell proliferation after 72 hrs by MTT assay; format: functional, cell-based; settings: HepG2, 72 h
Summary of the method: (§1)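 Monolayer cells grown in DMEM with 10% FBS were seeded on day 0 at 3000–6000 cells/well, set by each line's doubling time. Agents were added the next step in five 10-fold dilutions (0.01–100) for 72 h, with DMSO ≤0.1% and a solvent control. MTT absorbance was converted to percentage growth versus untreated wells on the same plate. Where all PGs exceeded 50, the top concentration was reported as ">". ANOVA/Tukey, p<0.05.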

MCF7 = test: Cytostatic activity against human MCF7 cells assessed as inhibition of cell proliferation after 72 hrs by MTT assay; format: functional, cell-based; settings: MCF7, 72 h; summary of the method: as §1
WI-38 = test: Cytotoxicity against human WI38 cells assessed as inhibition of cell proliferation after 72 hrs by MTT assay; format: cell-based; settings: WI-38, 72 h; summary of the method: as §1
SW-620 = test: Cytostatic activity against human SW620 cells assessed as inhibition of cell proliferation after 72 hrs by MTT assay; format: functional, cell-based; settings: SW-620, 72 h; summary of the method: as §1
HeLa = test: Cytostatic activity against human HeLa cells assessed as inhibition of cell proliferation after 72 hrs by MTT assay; format: functional, cell-based; summary of the method: as §1
MIA PaCa-2 = test: Cytostatic activity against human MIAPaCa2 cells assessed as inhibition of cell proliferation after 72 hrs by MTT assay; format: functional, cell-based; settings: MIA PaCa-2, 72 h; summary of the method: as §1

SMILES | IC50 (HepG2) [µM] | IC50 (MCF7) [µM] | IC50 (SW-620) [µM] | IC50 (HeLa) [µM] | IC50 (MIA PaCa-2) [µM] | IC50 (WI-38) [µM]
Nc1ncn(C/C=C2\OC(=O)C(O)=C2OCc2ccccc2)c(=O)n1 | > 100 | > 100 | > 100 | > 100 | > 100 | > 100
O=C1O[C@H]([C@@H](O)Cn2c(=O)[nH]c(=O)[nH]c2=O)C(OCc2ccccc2)=C1OCc1ccccc1 | > 100 | > 100 | > 100 | > 100 | > 100 | > 100
Cc1cn(CCC2(N)OC(=O)C(OCc3ccccc3)=C2OCc2ccccc2)c(=O)[nH]c1=O (racemic) | > 100 | 80.4 | > 100 | > 100 | > 100 | > 100
NC1(CCn2c(=O)[nH]c(=O)[nH]c2=O)OC(=O)C(OCc2ccccc2)=C1OCc1ccccc1 (racemic) | > 100 | 84.9 | > 100 | 77.1 | > 100 | > 100
O=C1O/C(=C\Cn2c(=O)[nH]c(=O)[nH]c2=O)C(O)=C1O | > 100 | > 100 | > 100 | > 100 | > 100 | 35.3

More lines, main results first:

IC50 (HepG2) [µM] | IC50 (MCF7) [µM] | IC50 (SW-620) [µM] | IC50 (HeLa) [µM] | IC50 (MIA PaCa-2) [µM] | SMILES | IC50 (WI-38) [µM]
> 100 | 73.8 | > 100 | > 100 | 71.7 | Nc1ncn(C[C@H](O)[C@H]2OC(=O)C(OCc3ccccc3)=C2OCc2ccccc2)c(=O)n1 | > 100
62.2 | 4.79 | > 100 | 35.9 | > 100 | O=C1O[C@H]([C@@H](O)Cn2ccc(NC(=O)c3ccccc3)nc2=O)C(OCc2ccccc2)=C1OCc1ccccc1 | 8.82
42.8 | 20.9 | > 100 | > 100 | > 100 | NC1(CCn2cc(F)c(=O)[nH]c2=O)OC(=O)C(OCc2ccccc2)=C1OCc1ccccc1 (racemic) | 36.2
